From paper PMC2818544 (Bioorganic & medicinal chemistry, 2009)
pIC50, pKi: −log10 of the molar value.

Assays:
RmlC and RmlD [1] = molecular target: RmlC and RmlD (Mycobacterium tuberculosis, UniProt P9WH09); assay type: biochemical; conditions: read-out: Km of NADPH; cofactor; TDP-KDX at 200 μM
RmlC [2] = molecular target: T1, RmlC (Mycobacterium tuberculosis, UniProt P9WH11); test: 96-well RmlC/RmlD coupled assay, NADPH absorbance at 340 nm; assay type: biochemical
RmlC [3] = molecular target: T1, RmlC; test: Mode of inhibition: TDP-KDX Km; assay type: biochemical
RmlC [4] = molecular target: T1, RmlC; test: Time dependence of the onset of inhibition; assay type: biochemical; conditions: pre-incubation 0, 1, 2 or 3 hr
Summary of the method: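 Test compound came from a 16-point 2-fold serial dilution (2.5 mM top stock) and was diluted in water. It was pre-incubated 0–3 hr with 2x RmlC, RmlD and NADPH in 83.5 mM MOPS. TDP-KDX was then added and NADPH fluorescence followed over 90 min. IC50 came from a 4-parameter logistic fit of percent activity.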

RmlC [5] = molecular target: T1, RmlC; test: Reversibility of inhibition; assay type: biochemical; conditions: 10 times IC50 pre-incubated 0 or 0.5 hr with 100x RmlC, diluted 100-fold
Summary of the method: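 Test compound incubated 0 or 0.5 hr at 25°C with concentrated RmlC in buffer, then diluted 100-fold. RmlD, TDP-KDX and NADPH were added, and activity was followed as the decrease in NADPH fluorescence (340/460 nm) over 200 min. Controls had no compound, or compound added only after dilution.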

RmlC and RmlD [6] = assay type: biochemical, Mycobacterium tuberculosis; conditions: read-out: IC50 of the known inhibitor TDP
[7] = Cytotoxicity, CellTiter-Glo luminescence; assay type: cell-based; conditions: human, human aortic endothelial (HAE) cells

T1 sequence (P9WH11 whole entry, looked up): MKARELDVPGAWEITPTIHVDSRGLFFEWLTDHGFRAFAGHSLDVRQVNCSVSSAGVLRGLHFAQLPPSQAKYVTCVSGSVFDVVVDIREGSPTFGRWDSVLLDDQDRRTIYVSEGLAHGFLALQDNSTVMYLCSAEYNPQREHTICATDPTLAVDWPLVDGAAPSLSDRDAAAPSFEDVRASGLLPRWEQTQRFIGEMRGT
RmlC and RmlD (Mycobacterium tuberculosis, UniProt P9WH09), sequence (P9WH09 whole entry): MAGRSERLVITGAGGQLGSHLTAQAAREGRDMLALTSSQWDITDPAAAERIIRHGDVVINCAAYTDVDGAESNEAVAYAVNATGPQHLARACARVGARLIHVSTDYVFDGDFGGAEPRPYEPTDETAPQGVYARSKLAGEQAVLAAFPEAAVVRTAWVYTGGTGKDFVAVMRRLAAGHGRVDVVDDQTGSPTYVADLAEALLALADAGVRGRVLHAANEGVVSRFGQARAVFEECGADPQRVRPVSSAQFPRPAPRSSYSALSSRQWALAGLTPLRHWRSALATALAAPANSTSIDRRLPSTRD

`NC(=O)C1=CN([C@@H]2O[C@H](COP(=O)(O)OP(=O)(O)OC[C@H]3O[C@@H](n4cnc5c(N)ncnc54)[C@H](OP(=O)(O)O)[C@@H]3O)[C@@H](O)[C@H]2O)C=CC1` [NADPH] showed a Km (RmlC and RmlD [1]) of 12 µM.
For `C=CCn1c2ccccc2c2nnc(SCn3c(=O)[nH]c4ccccc43)nc21` [SID 7972845], the “fold increase of IC50 relative to 77074” value (RmlC [2]) was 86 fold.
With `CCn1c2ccccc2c2nnc(SCCCn3c(=O)[nH]c4ccccc43)nc21` [SID 7975595, 1-(3-(5-ethyl-5H-[1,2,4]triazino[5,6-b]indol-3-ylthio)propyl)-1H-benzo[d]imidazol-2(3H)-one] the pKi (RmlC [3]) was 7.00, the “affinity of inhibitor relative to TDP-KDX (Km versus Ki)” value (RmlC [3]; comparison of Km of TDP-KDX and Ki of inhibitor) was “approximately 2000 fold” and the mode of inhibition (RmlC [3]; versus substrate TDP-KDX) was “classical competitive inhibitor”. The “change of IC50 with pre-incubation time (onset of inhibition)” value (RmlC [4]) was “No such decrease in IC50 was observed” and the reversibility of inhibition (RmlC [5]) was “fully reversible inhibitor”.
Work on `Cc1cn([C@H]2C[C@H](O)[C@@H](COP(=O)(O)OP(=O)(O)O)O2)c(=O)[nH]c1=O` [TDP, reference compound] yielded a pIC50 (RmlC and RmlD [6]) of 3.47.
With `O=c1[nH]c2ccccc2n1CCCSc1nnc2c3ccccc3n(Cc3ccccc3)c2n1` [compound 77070] the “fold increase of IC50 relative to SID 7975595 (R1 ethyl)” value (RmlC [2]) was “approximately 15 fold”.
With `CCCn1c2ccccc2c2nnc(SCCCn3c(=O)[nH]c4ccccc43)nc21` [compound 77071] the “fold increase of IC50 relative to 77074” value (RmlC [2]) was 10 fold.
`COc1cccc2c1C(=O)c1c(O)c3c(c(O)c1C2=O)C[C@@](O)(C(=O)CO)C[C@@H]3O[C@H]1C[C@H](N)[C@H](O)[C@H](C)O1` [doxorubicin] gave an IC50 at 24 h [7] of ~10 µM.
